Legend:
ECV-304 = assay: Protection of hydrogen peroxide-induced damage in ECV304 cells; assay type: functional, cell-based; settings: Homo sapiens
Plasma = assay: Inhibition of ADP-induced platelet aggregation in rabbit plasma at 200 uM; assay type: functional, Oryctolagus cuniculus; set-up: scale not given: the % may be the effect or the level left
In short: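 Rabbit blood anticoagulated with 3.8% trisodium citrate, with ADP as inducer; blank and ADP-control cuvettes included. Platelet-rich plasma was taken from the supernatant after 270 g/5 min. Platelet-poor plasma came from re-spinning at 1000 g/10 min. Aggregation was read on an aggregometer and reported as mean platelet aggregation rate (A%), n = 6.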

SMILES | EC50 (ECV-304) [µM] | Activity (Plasma) [%]
Cc1nc(C)c(CN2CCN(Cc3cccc(Cl)c3)CC2)nc1C | 503 | 10.56
Cc1nc(C)c(CN2CCN(Cc3ccc(Cl)cc3)CC2)nc1C | 339 | 12.31
Cc1nc(C)c(CN2CCN(Cc3ccc(Cl)cc3Cl)CC2)nc1C | 424 | 5.7
Cc1nc(C)c(CN2CCN(Cc3ccccc3Br)CC2)nc1C | 784 | 7.68
Cc1nc(C)c(CN2CCN(Cc3ccc(Br)cc3)CC2)nc1C | 845 | 13.26
Cc1nc(C)c(CN2CCN(Cc3cccc(C#N)c3)CC2)nc1C | 1110 | 14.19
Cc1nc(C)c(CN2CCN(Cc3ccc(C#N)cc3)CC2)nc1C | 417 | 11.37
Cc1nc(C)c(CN2CCN(Cc3ccc([N+](=O)[O-])cc3)CC2)nc1C | 299 | 14.22
Cc1nc(C)c(CN2CCN(c3ccccc3)CC2)nc1C | 665 | 21.43
Cc1nc(C)c(CN2CCNCC2)nc1C | 481 | 11.36
Cc1nc(C)c(CN2CCN(C/C=C/c3ccccc3)CC2)nc1C | 428 | 8.36
Cc1nc(C)c(CN2CCN(C(c3ccccc3)c3ccccc3)CC2)nc1C | 218 | 9.88
Cc1nc(C)c(CN2CCN(C(c3ccc(F)cc3)c3ccc(F)cc3)CC2)nc1C | 223 | 6.32
Cc1nc(C)c(CN2CCN(C(c3ccccc3)c3ccc(Cl)cc3)CC2)nc1C (stereo unspecified) | 253 | 5.19
Cc1nc(C)c(CN2CCN(Cc3nc(C)c(C)nc3C)CC2)nc1C | 311 | 19.36
Cc1nc(C)c(CN2CCN(Cc3ccccc3)CC2)nc1C | 246 | 9.06
Cc1ccc(CN2CCN(Cc3nc(C)c(C)nc3C)CC2)cc1 | 328 | 17.69
CCc1ccc(CN2CCN(Cc3nc(C)c(C)nc3C)CC2)cc1 | 375 | 13.56
Cc1nc(C)c(CN2CCN(Cc3ccc(C(C)(C)C)cc3)CC2)nc1C | 431 | 15.32
Cc1nc(C)c(CN2CCN(Cc3ccccc3C#N)CC2)nc1C | 637 | 12.16
Cc1nc(C)c(CN2CCN(CCc3ccccc3)CC2)nc1C | 542 | 9.77
Cc1nc(C)c(CN2CCN(Cc3ccccc3Cl)CC2)nc1C | 405 | 9.67
Cc1nc(C)c(C)nc1C [LIGUSTRAZINE] | 452 | 7.86

From ChEMBL document CHEMBL1147932, “Design, synthesis, and biological activities of novel Ligustrazine derivatives” (Bioorg Med Chem, 2007)
